Compound activity (PubChem)
This is a sample that favours compounds with a hit; in the whole collection about 12% have one here.
WT yeast gro inh: growth inhibition of WT yeast, mitochondrial fusion screen; mitochondrial fusion phenotypic screen, WT strain; inhibition, % at 10 µM; 190,000 tested, 2.1% active; AID 1362; in the data active = inhibition above about 58%; tested in S. cerevisiae
KCC2 mod: modulates chloride dependent transport by human KCC2; 190,000 tested, 2.2% active; KCC2 cells, thallium flux FluoZin-2 fluorescence; B-score of Tl+ flux slope (higher = more flux/activation; lower = inhibition) at 10 µM;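 active = thallium flux slope and its plate-corrected score both differing from the plate sample mean at a set confidence after two filtering rounds, in either direction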;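 also: slope of fluorescence scaled to starting intensity during 10 to 20 s after thallium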
Target sequence (Q9H2X9 whole entry, looked up): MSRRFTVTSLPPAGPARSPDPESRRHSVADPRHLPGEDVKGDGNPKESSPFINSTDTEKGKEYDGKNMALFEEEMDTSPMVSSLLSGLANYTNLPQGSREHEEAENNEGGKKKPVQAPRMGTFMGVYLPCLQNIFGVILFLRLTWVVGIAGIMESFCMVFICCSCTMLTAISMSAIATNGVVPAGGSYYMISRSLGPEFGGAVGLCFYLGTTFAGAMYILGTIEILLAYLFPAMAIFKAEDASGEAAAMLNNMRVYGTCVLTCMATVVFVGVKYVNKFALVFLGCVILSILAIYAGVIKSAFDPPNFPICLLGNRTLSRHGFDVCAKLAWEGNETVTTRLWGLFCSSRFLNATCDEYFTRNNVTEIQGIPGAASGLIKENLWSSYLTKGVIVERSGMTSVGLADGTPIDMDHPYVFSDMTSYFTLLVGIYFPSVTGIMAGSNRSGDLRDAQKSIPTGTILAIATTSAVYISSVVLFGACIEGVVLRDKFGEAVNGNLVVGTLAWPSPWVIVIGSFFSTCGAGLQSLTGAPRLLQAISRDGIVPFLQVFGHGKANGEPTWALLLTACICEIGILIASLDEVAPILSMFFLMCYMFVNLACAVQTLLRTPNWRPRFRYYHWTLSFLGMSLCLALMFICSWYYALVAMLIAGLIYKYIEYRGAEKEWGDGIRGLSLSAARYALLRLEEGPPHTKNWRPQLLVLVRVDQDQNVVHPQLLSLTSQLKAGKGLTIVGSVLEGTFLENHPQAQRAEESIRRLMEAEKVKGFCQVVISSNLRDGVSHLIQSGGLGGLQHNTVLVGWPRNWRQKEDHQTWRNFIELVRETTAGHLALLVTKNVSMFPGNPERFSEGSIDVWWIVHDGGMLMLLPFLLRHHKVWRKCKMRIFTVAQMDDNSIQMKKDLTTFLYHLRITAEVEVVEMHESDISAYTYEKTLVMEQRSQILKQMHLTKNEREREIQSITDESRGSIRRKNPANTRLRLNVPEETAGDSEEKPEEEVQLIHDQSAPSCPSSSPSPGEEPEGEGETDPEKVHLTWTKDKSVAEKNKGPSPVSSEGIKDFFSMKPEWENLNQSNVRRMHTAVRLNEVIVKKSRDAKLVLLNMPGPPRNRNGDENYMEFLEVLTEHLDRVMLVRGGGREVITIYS
ROMK primary: modulators of human ROMK potassium channel; Tet-inducible ROMK, thallium flux fluorescence; actives lie on both sides; B-score at 10 µM; 130,000 tested, 2% active; AID 1918;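 active = signal ratio slope over the read window, or its plate-corrected B-score, at least 3 SD from the plate mean, either direction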;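 also: B-score of the F/F0 ratio slope over 7 to 12 s after thallium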
Diaphorase act: diaphorase activation or chemical reduction counter-screen. Diaphorase/resazurin coupled assay, resorufin fluorescence, 16 min; stronger effect = higher value; 1 = vehicle wells, 0 = NADH-free wells. activation factor at 20 µM. 190,000 tested, 0.005% active. AID 1229;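 active = diaphorase activity raised at least twofold by the compound at 20 µM; inactive = activation factor below 2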
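System – purified diaphorase enzyme from Clostridium kluyveri · Input – enzyme 0.07 U/mL final · Also added – final NADH 0.114 mM, resazurin 0.1 mM · Measured by – fluorescence of resorufin, 544 nm excitation, 590 nm emission · Timing – 16 min enzyme reaction, ambient temperature · Measure – resorufin increase flagging diaphorase activators or reducers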
Diaph inh CS: inhibits diaphorase or chemically oxidizes, flagging diaphorase assay artifacts; diaphorase resazurin-to-resorufin fluorescence, NADH, 16 min; bacterial (C. kluyveri) enzyme, not human; inhibition, % at 20 µM; 190,000 tested, 0.69% active;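 active = primary screen inhibition at 20 µM above a set limit, cut at about 50% in these data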;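 also: plate controls were DMSO with full reaction for no effect and wells lacking NADH for full effect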
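Test system: Clostridium kluyveri diaphorase enzyme / Quantity: diaphorase at 0.14 U/mL in enzyme working solution / Incubation: 16-min room-temperature incubation before reading / Benchmarks: NADH-free wells as positive control, DMSO-only neutral wells / Signal: resorufin fluorescence 544/590 nm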
Lmaj promast: inhibitors of Leishmania major promastigote growth. Leishmania major promastigotes, resazurin fluorescence viability. inhibition, % at 10 µM. 200,000 tested, 9% active. AID 1063; in the data active = inhibition above about 50%;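 also: promastigotes grown with compound for 44 hours at 28 °C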
KCC2 sec1: KCC2 (human) modulation, secondary assay; shares compounds with KCC2 mod; HEK293-KCC2, thallium flux, FluoZin2 fluorescence; stronger effect = higher value; normalised thallium flux (F/F0 slope) at 10 µM; 3,700 tested, 15% active; AID 1713;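 active = thallium flux slope above the same plate's solvent-only control mean plus 3 SD; inconclusive = the two replicate wells disagree; inactive = no significant difference from solvent-only control wells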
KCC2 bumet counter: thallium flux persisting under bumetanide in KCC2 cells, counter-screen secondary assay; normalized thallium flux at 10 µM; HEK293-KCC2 + bumetanide/ouabain, thallium flux FluoZin2; stronger effect = higher value; shares compounds with KCC2 mod; 3,700 tested, 49% active;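 active = thallium entry rate above the same plate's blocked-transporter control wells by more than 3 SD; inconclusive = the two repeat wells disagree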;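 also: raw slope of fluorescence over initial fluorescence between 10 and 20 s after thallium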
KCC2 secondary2: confirmation of human KCC2 transport modulators; shares compounds with KCC2 mod; HEK293-KCC2, thallium flux FluoZin2 fluorescence; actives lie on both sides; F/F0 rise rate, 10–20 s post-thallium; normalized thallium flux at 10 µM; 3,700 tested, 23% active; AID 1715;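 active = thallium flux slope more than 3 SD above or below the plate's solvent-only control mean, mostly below; inconclusive = the two repeat wells disagreed; inactive = no significant shift from solvent-only controls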;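 also: raw slope with 0.1% DMSO as baseline and bumetanide as block control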
HEK counter1: counter-screen for KCC2 modulators: effect in parental HEK293 cells. thallium flux FluoZin2, ouabain; baseline-ratio fluorescence slope, 10–20 s after thallium. thallium flux rate (normalised fluorescence) at 10 µM. shares compounds with KCC2 mod. 3,700 tested, 46% active;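 active = thallium flux rate significantly above the same plate's solvent-only control wells, beyond their mean plus 3 SD; inconclusive = the two replicate wells gave conflicting results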
KCC2 retest ouab: confirmation of human KCC2 modulators with ouabain | shares compounds with KCC2 mod | HEK293-KCC2, thallium flux FluoZin2 fluorescence; bidirectional: low = inhibitor, high = activator | raw Tl+ flux slope (below DMSO = inhibition, above = activation) at 10 µM | 3,700 tested, 48% active | AID 1717;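 active = thallium flux slope beyond 3 SD from same-plate DMSO control mean in most replicates, usually higher, sometimes lower; inconclusive = repeat tests gave conflicting results; inactive = no significant difference from controls in most replicates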;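 also: slope of initial-normalized fluorescence between seconds 10 and 20 after thallium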
HEK293 Tl flux2: parental HEK flux effect, counter-screen 2. shares compounds with KCC2 mod. HEK293 parental, thallium flux FluoZin-2 fluorescence slope. thallium flux slope at 10 µM. 3,700 tested, 33% active. AID 1718;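 active = thallium flux slope above the same plate's solvent-control mean plus 3 SD in both duplicate wells; inconclusive = duplicate wells that disagreed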;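 also: run without ouabain in cells lacking the KCC2 cotransporter; slope of fluorescence scaled to its starting value between 10 and 20 s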
Numbers without * were called inactive; ? = inconclusive; nt = no result shown.

SMILES	WT yeast gro inh	KCC2 mod	ROMK primary	Diaphorase act	Diaph inh CS	Lmaj promast	KCC2 sec1	KCC2 bumet counter	KCC2 secondary2	HEK counter1	KCC2 retest ouab	HEK293 Tl flux2
O=C(NNC(=O)C(O)(c1ccccc1)c1ccccc1)C1CC1	4	0.51	-0.0034	1	5	-5	nt	nt	nt	nt	nt	nt
COc1ccc(-n2nc3ccccc3n2)cc1	9	nt	0.61	1	4	1	nt	nt	nt	nt	nt	nt
COc1ccc(-c2nc(CSCC(=O)N3CCN(C4CCCCC4)CC3)c(C)o2)cc1OC	13	-0.42	nt	nt	nt	2	nt	nt	nt	nt	nt	nt
Cc1ccc2c(c1)C1(C(=O)N2C)N2CC3(C)CN1CC(C)(C2)C3=O (centres undefined)	12	0.64	nt	0.8	15	-3	nt	nt	nt	nt	nt	nt
COc1ccc(CCNC(=O)C2CCN(S(C)(=O)=O)CC2)cc1	-18	-3.4*	0.66	1	1	-4	0.0075	0.004	0.027	0.0074	0.019	0.0095
O=C(CSc1nnc(-c2ccncc2)o1)NC1C2CC3CC(C2)CC1C3 (centres undefined)	-10	0.89	1.2	0.9	13	9	nt	nt	nt	nt	nt	nt
COC(=O)c1ccc(C2c3c(oc4ccccc4c3=O)C(=O)N2CCCN2CCOCC2)cc1 (centres undefined)	9	-4.5*	nt	0.9	8	-7	0.0052	0.0061*	0.029	0.008	0.019	0.011
O=C(Nc1ccccc1C(=O)Nc1nnc(C(F)(F)F)s1)c1ccccc1	nt	3.2*	nt	nt	nt	nt	?	0.022*	0.033	?	0.019	0.011
O=C1NC(=S)N(C(=O)c2ccc(F)cc2)/C1=C/c1ccccc1	38	26*	-1.9	0.8	16	0	0.021*	0.082*	?	0.078*	0.056*	0.032*
CCOc1ccc(NC(=O)CC2Nc3ccccc3NC2=O)cc1 (centres undefined)	-7	nt	0.073	0.9	11	-10	nt	nt	nt	nt	nt	nt
CN(NS(=O)(=O)c1ccc(Br)cc1)c1nc(C(F)(F)F)nc2ccccc12	77*	-3.8*	nt	0.8	20	13	0.0066	0.0059	0.029	0.0061	0.018*	0.0098
O=C(Nc1ccccc1Cl)N1CCN(c2ccc3nnc(-c4ccc(F)cc4)n3n2)CC1	32	-3.9*	nt	0.6	35	28	0.0092	0.0072	0.03	0.0093*	0.019	0.01
CC(=O)Nc1ccc(S(=O)(=O)N(Cc2ccccc2)c2ccccc2F)cc1	-4	0.64	-0.21	0.9	12	9	nt	nt	nt	nt	nt	nt
C/C(N)=C(/C#N)C(=O)CSc1cc(C)c2cc(C)cc(C)c2n1	13	4.1*	0.094	0.8	24	18	0.018	0.0057	0.031	?	0.017	0.011
Cn1c(CNc2ccc(Cl)cc2)nc2ccccc21	13	nt	-0.48	0.9	14	6	nt	nt	nt	nt	nt	nt
Clc1cccc(-c2nnc(SC/C=C/c3ccccc3)n2Cc2ccco2)c1	55	-3.3*	nt	0.8	23	14	0.0052	?	0.03	0.0059*	0.015*	?
COCC(C)NC(=O)C(C)Oc1ccccc1 (centres undefined)	12	1.5	0.54	1.1	-8	-5	nt	nt	nt	nt	nt	nt
CCOC(=O)c1sc(-c2ccc(Cl)cc2)nc1O	nt	15*	nt	nt	nt	nt	0.0096	0.022*	0.032	0.011*	0.024	?
O=C(Nc1ccccc1)c1ccccc1Oc1ccc(C(F)(F)F)cc1[N+](=O)[O-]	30	0.67	0.35	0.8	19	9	nt	nt	nt	nt	nt	nt
Cc1ccccc1NC(=O)c1c(Cl)nc(C)c(Cl)c1C	-1	0.9	0.051	0.9	9	-2	nt	nt	nt	nt	nt	nt
C/C(=N\NC(=S)NCc1ccccc1)c1ccc2ccccc2c1	64*	6*	1.1	0.9	9	44	0.0085	0.019*	0.027	0.0085*	?	0.0093
O=C(CNC(=O)C(c1ccccc1)c1ccccc1)OCC(=O)c1cccs1	-8	-0.52	-1.1	1	5	0	nt	nt	nt	nt	nt	nt
COc1ccc(C(=O)NNC(=S)NC(=O)c2ccc(Br)o2)cc1OC	20	6.3*	-0.13	0.7	35	19	0.0065	0.021*	0.038*	0.02*	?	0.021*
O=c1c(-c2cnn(-c3ccccc3)c2)coc2cc(O)ccc12	14	-4.1*	0.54	1	2	96*	0.0071	0.0059*	0.026*	0.0076	?	0.011
CC(C)c1cccc(O)c(=O)c1	-14	9.1*	0.0034	0.8	17	-9	0.0083	0.016*	0.032	0.013*	0.026*	?
CC(C)N1C(=O)S/C(=C/c2ccccc2OCc2ccc(C(=O)O)cc2)C1=O	38	-4.7*	-1.6	0.9	12	-10	0.0064	0.0047	0.024*	0.0064	0.014*	0.0088
CCOC(=O)C1CCN(C(=O)NS(=O)(=O)c2ccc(C)cc2)CC1	0	1.8	-0.081	0.9	6	-3	nt	nt	nt	nt	nt	nt
CCn1c(SCC(N)=O)nnc1-c1ccc2c(c1)OCO2	-8	-0.11	0.43	0.9	5	-5	nt	nt	nt	nt	nt	nt
Cc1ccc(S(=O)(=O)NCC(=O)OCN2C(=O)c3ccccc3C2=O)cc1	4	-0.79	0.31	0.8	20	0	0.0093	0.006	0.032	0.0072	0.019	0.011
CCCc1c(-c2ccc(O)cc2)nn(-c2ccc(O)cc2)c1-c1ccc(O)cc1	nt	-2.5*	nt	nt	nt	nt	0.0072	0.0046	0.033	?	0.019	0.01
